Converted amounts (≈) assume the structure as drawn.
Assays:
[1] = system: Escherichia coli; experiment: microbe, parasite or virus in culture; conditions: ATCC 25992
[2] = system: Klebsiella pneumoniae; experiment: Antibacterial activity against Klebsiella pneumoniae CCUG45421 by Etest method in presence of 4 ug/ml NAB7063; type: functional
[3] = system: Acinetobacter baumannii; experiment: Antibacterial activity against Acinetobacter baumannii F264 by Etest method in presence of […] NAB739; type: functional
[4] = system: Escherichia coli; experiment: microbe, parasite or virus in culture; conditions: ATCC 25992; remark: listed apart in the source
[5] = system: Escherichia coli; experiment: Antibacterial activity against 5 x 10^5 CFU/ml Escherichia coli ATCC […] by Etest method in presence of […] NAB739; type: functional
[6] = system: Klebsiella oxytoca; experiment: Antibacterial activity against Klebsiella oxytoca ATCC 13182 by Etest method in presence of 4 ug/ml NAB7065; type: functional
[7] = system: Escherichia coli; experiment: Antibacterial activity against Escherichia coli IH3080 by Etest method in presence of 1 ug/ml NAB7061; type: functional
[8] = system: Acinetobacter baumannii; experiment: Antibacterial activity against Acinetobacter baumannii ATCC 19606 by Etest method in presence of 4 ug/ml NAB7070; type: functional
[9] = system: Escherichia coli; experiment: Antibacterial activity against 5 x 10^5 CFU/ml Escherichia coli ATCC 25992 in presence of 8 ug/ml NAB7061 by Checkerboard method; type: functional
[10] = system: Acinetobacter baumannii; experiment: Antibacterial activity against Acinetobacter baumannii F264 by Etest method; type: functional
How it was run: (§1)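 E-strip MIC on Mueller-Hinton agar without added peptide; inoculum per manufacturer, matching CLSI M2-A9.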

[11] = system: Pseudomonas aeruginosa; experiment: Antibacterial activity against Pseudomonas aeruginosa ATCC 27853by Etest method in presence of 1 ug/ml NAB739; type: functional
How it was run: (§2)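 MICs of the antibiotic taken from E-strips on Mueller-Hinton agar, run both with and without peptide. […] Inoculum was prepared per the strip manufacturer, matching CLSI M2-A9.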

[12] = system: Escherichia coli; experiment: microbe, parasite or virus in culture; conditions: ATCC 25992; remark: listed apart in the source
[13] = system: Escherichia coli; experiment: Antibacterial activity against Escherichia coli ATCC […] by Etest method in presence of 4 ug/ml NAB7064; type: functional
[14] = system: Klebsiella pneumoniae; experiment: Antibacterial activity against Klebsiella pneumoniae by Etest method in presence of 4 ug/ml NAB7064; type: functional
[15] = system: Pseudomonas aeruginosa; experiment: Antibacterial activity against Pseudomonas aeruginosa ATCC 27853 by Etest method in presence of 4 ug/ml NAB7075; type: functional
[16] = system: Acinetobacter baumannii; experiment: Antibacterial activity against Acinetobacter baumannii F264 by Etest method in presence of 0.5 ug/ml NAB739; type: functional
[17] = system: Enterobacter cloacae; experiment: Antibacterial activity against Enterobacter cloacae CCUG52947 by Etest method in presence of 4 ug/ml NAB7067; type: functional
[18] = system: Klebsiella pneumoniae; experiment: Antibacterial activity against Klebsiella pneumoniae ATCC 13883 by Etest method in presence of NAB7061; type: functional
How it was run: as §2

[19] = system: Escherichia coli; experiment: Antibacterial activity against Escherichia coli ATCC […] by Etest method in presence of 2 ug/ml NAB7062; type: functional
[20] = system: Enterobacter cloacae; experiment: Antibacterial activity against Enterobacter cloacae ATCC 23355 […] by Etest method in presence of NAB7061; type: functional
[21] = system: Escherichia coli; experiment: Antibacterial activity against Escherichia coli IH3080 by Etest method in presence of 4 ug/ml NAB7064; type: functional
[22] = system: Escherichia coli; experiment: Antibacterial activity against Escherichia coli NCTC13353 by Etest method in presence of 4 ug/ml NAB7062; type: functional
[23] = system: Escherichia coli; experiment: Antibacterial activity against Escherichia coli IH3080 by Etest method; type: functional
How it was run: as §1

[24] = system: Klebsiella pneumoniae; experiment: Antibacterial activity against Klebsiella pneumoniae ATCC 13883 by Etest method in presence of 1 ug/ml NAB7061; type: functional
How it was run: as §2

[25] = system: Acinetobacter baumannii; experiment: Antibacterial activity against Acinetobacter baumannii ATCC 19606 by Etest method in presence of NAB739; type: functional
[26] = system: Serratia marcescens; experiment: Antibacterial activity against Serratia marcescens ATCC 8100 by Etest method in presence of 4 ug/ml NAB7072; type: functional
[27] = system: Enterobacter cloacae; experiment: Antibacterial activity against Enterobacter cloacae by Etest method in presence of 4 ug/ml NAB7068; type: functional
[28] = system: Escherichia coli; experiment: Antibacterial activity against Escherichia coli ATCC […] by Etest method in presence of 1 ug/ml NAB7061; type: functional
[29] = system: Enterobacter cloacae; experiment: Antibacterial activity against Enterobacter cloacae ATCC 23355 […] by Etest method in presence of 4 ug/ml NAB7064; type: functional
[30] = system: Klebsiella pneumoniae; experiment: Antibacterial activity against Klebsiella pneumoniae ATCC 13883 by Etest method in presence of 2 ug/ml NAB7061; type: functional
How it was run: as §2

[31] = system: Escherichia coli; experiment: Antibacterial activity against 5 x 10^5 CFU/ml Escherichia coli ATCC 25992 in presence of 2 ug/ml NAB7061 by Checkerboard method; type: functional
[32] = system: Acinetobacter baumannii; experiment: Antibacterial activity against Acinetobacter baumannii ATCC 19606 by Etest method; type: functional
[33] = system: Escherichia coli; experiment: microbe, parasite or virus in culture; conditions: ATCC 25992; remark: listed apart in the source
[34] = system: Escherichia coli; experiment: Antibacterial activity against 5 x 10^5 CFU/ml Escherichia coli ATCC 25992 in presence of 16 ug/ml NAB7061 by Checkerboard method; type: functional
[35] = system: Enterobacter cloacae; experiment: Antibacterial activity against Enterobacter cloacae ATCC 23355 by Etest method; type: functional
How it was run: as §1

[36] = system: Acinetobacter baumannii; experiment: Antibacterial activity against Acinetobacter baumannii ATCC 19606 by Etest method in presence of 1 ug/ml NAB739; type: functional
[37] = system: Enterobacter cloacae; experiment: Antibacterial activity against Enterobacter cloacae ATCC 23355 […] by Etest method in presence of 1 ug/ml NAB7061; type: functional
[38] = system: Pseudomonas aeruginosa; experiment: Antibacterial activity against Pseudomonas aeruginosa ATCC 27853by Etest method in presence of 2 ug/ml NAB739; type: functional
[39] = system: Escherichia coli; experiment: Antibacterial activity against Escherichia coli by Etest method in presence of 4 ug/ml NAB7061; type: functional
[40] = system: Escherichia coli; experiment: microbe, parasite or virus in culture; conditions: ATCC 25992; remark: listed apart in the source
[41] = system: Pseudomonas aeruginosa; experiment: Antibacterial activity against Pseudomonas aeruginosa ATCC 27853by Etest method in presence of 0.5 ug/ml NAB739; type: functional
How it was run: as §2

[42] = system: Escherichia coli; experiment: Antibacterial activity against 5 x 10^5 CFU/ml Escherichia coli ATCC […] by Etest method by Etest in presence of 4 ug/ml NAB7061; type: functional
How it was run: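 Antibiotic MICs were read from E-strips on Mueller-Hinton agar containing the peptide at 1 to 16 μg/ml in twofold steps, or at a single 4 μg/ml, and on agar without peptide. The inoculum was prepared per the strip maker's instructions and matched CLSI M2-A9. Values come from two independent determinations.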

[43] = system: Acinetobacter baumannii; experiment: Antibacterial activity against Acinetobacter baumannii F264 by Etest method in presence of 1 ug/ml NAB739; type: functional
[44] = system: Klebsiella pneumoniae; experiment: Antibacterial activity against Klebsiella pneumoniae ATCC 13883 by Etest method in presence of 4 ug/ml NAB7061; type: functional
How it was run: as §2

[45] = system: Pseudomonas aeruginosa; experiment: Antibacterial activity against Pseudomonas aeruginosa ATCC 27853by Etest method; type: functional
How it was run: as §2

Compound `CO[C@H]1/C=C/O[C@@]2(C)Oc3c(C)c(O)c4c(O)c(c(/C=N/N5CCN(C)CC5)c(O)c4c3C2=O)NC(=O)/C(C)=C\C=C\[C@H](C)[C@H](O)[C@@H](C)[C@@H](O)[C@@H](C)[C@H](OC(C)=O)[C@@H]1C` [RIFAMPIN] has an MIC [1] of 8 µg/mL (≈ 9.72 µM), an MIC [2] of 2 µg/mL and an MIC [3] of 0.38 µg/mL. For the same compound, the MIC [4] was 8 µg/mL (≈ 9.72 µM), the MIC [5] was 12 µg/mL and the MIC [6] was 0.032 µg/mL. The MIC [7] was 0.25 µg/mL, the MIC [8] was 0.094 µg/mL and the MIC [9] was 0.031 µg/mL. For the same compound, the MIC [10] was 12 µg/mL (≈ 14.6 µM), the MIC [11] was 16 µg/mL and the MIC [12] was 8 µg/mL (≈ 9.72 µM). For the same compound, the MIC [13] was 0.016 µg/mL, the MIC [14] was 0.19 µg/mL and the MIC [15] was 12 µg/mL. For the same compound, the MIC [16] was 0.094 µg/mL, the MIC [17] was 0.032 µg/mL and the MIC [18] was no more than 0.073 µg/mL. It also gave an MIC [19] of 0.064 µg/mL, an MIC [20] of 0.26 µg/mL and an MIC [21] of 0.023 µg/mL. The MIC [22] was 0.064 µg/mL, the MIC [23] was 8 µg/mL (≈ 9.72 µM) and the MIC [24] was 1.5 µg/mL. For the same compound, the “fractional inhibitory concentration index (FICI)” value [25] was 0.126, the MIC [26] was 16 µg/mL and the MIC [27] was 0.016 µg/mL. It also gave an MIC [28] of 0.19 µg/mL, an MIC [29] of 0.008 µg/mL and an MIC [30] of 0.25 µg/mL. For the same compound, the MIC [31] was 0.5 µg/mL, the MIC [32] was 4 µg/mL (≈ 4.86 µM) and the MIC [33] was 8 µg/mL (≈ 9.72 µM). For the same compound, the MIC [34] was 0.031 µg/mL, the MIC [35] was 12 µg/mL (≈ 14.6 µM) and the MIC [36] was 0.006 µg/mL. For the same compound, the MIC [37] was 8 µg/mL, the MIC [38] was 4 µg/mL and the MIC [39] was 0.016 µg/mL. For the same compound, the MIC [40] was 8 µg/mL (≈ 9.72 µM), the MIC [41] was 32 µg/mL and the MIC [42] was 0.016 µg/mL. It also gave an MIC [43] of 0.016 µg/mL, an MIC [44] of 0.064 µg/mL and an MIC [45] of 32 µg/mL (≈ 38.9 µM).
